For orientation: Ki means the equilibrium dissociation constant of an inhibitor or competing ligand from its target. As usually defined, the logP is a log measure of how a compound divides between an organic and an aqueous phase. Low values mean a more hydrophilic compound, high ones a more lipophilic compound. One may read the EC50 as the concentration needed to bring the measured effect to its halfway point.

These results are taken from ChEMBL document CHEMBL3259688, “Synthesis and structure-activity relationship studies of conformationally flexible tetrahydroisoquinolinyl triazole carboxamide and triazole substituted benzamide analogues as σ2 receptor ligands” (J Med Chem, 2014).

Data set [1] concerns the target Sigma non-opioid intracellular receptor 1 (Cavia porcellus, UniProt Q60492). Kind of data set: Displacement of (+)-[3H]pentazocine from sigma-1 receptor in guinea pig brain membrane homogenate after 90 mins by liquid scintillation counting analysis. It counts as cell membranes. An outline of the steps:
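Nonspecific binding with cold haloperidol. Compounds from DMSO or ethanol, diluted in 50 mM Tris-HCl, 150 mM NaCl, 100 mM EDTA, pH 7.4. Stopped with ice-cold 10 mM Tris-HCl/150 mM NaCl pH 7.4, filtered on fiberglass, washed, scintillation counted.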

A short description of data set [2]: Displacement of [3H]DTG from sigma-2 receptor in rat liver membrane homogenate after 2 hrs by liquid scintillation counting analysis in presence of pentazocine. Format: cell membranes. On the technique in general: In a radioligand displacement assay an active substance lowers the binding of a labelled ligand.
Data set [3] can be described thus: Selectivity ratio of Ki for sigma-1 receptor in guinea pig brain membrane homogenate to Ki for sigma-2 receptor in rat liver membrane homogenate. Format: cell membranes.
For data set [4], the target named is Sigma non-opioid intracellular receptor 1 (Homo sapiens, UniProt Q99720). Nature of the data set: Binding affinity to sigma-1 receptor (unknown origin).
Chain of Sigma non-opioid intracellular receptor 1 (Homo sapiens, UniProt Q99720) (Q99720 whole entry): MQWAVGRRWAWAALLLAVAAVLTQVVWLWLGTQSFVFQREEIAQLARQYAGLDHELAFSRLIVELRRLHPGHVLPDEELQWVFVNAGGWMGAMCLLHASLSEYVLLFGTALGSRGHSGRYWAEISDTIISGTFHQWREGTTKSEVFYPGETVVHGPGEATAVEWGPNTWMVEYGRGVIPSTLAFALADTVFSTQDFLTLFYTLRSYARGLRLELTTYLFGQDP
Data set [5] is described as follows: Binding affinity to sigma-2 receptor (unknown origin). Also noted: species or system Homo sapiens.
The species entered for the next data set is Homo sapiens. Nature of the data set: Selectivity ratio of Ki for sigma-1 receptor (unknown origin) to Ki for sigma-2 receptor (unknown origin).
Data set [6] in a line: Lipophilicity, log P of the compound. Particulars: octanol/water. Format: physicochemical.
For data set [7], the target named is Sigma non-opioid intracellular receptor 1 (Mus musculus, UniProt O55242). Kind of data set: Displacement of 5-bromo-N-(4-(3,4-dihydro-6,7-dimethoxyisoquinolin-2(1H)-yl)butyl)-2,3-dimethoxybenzamide from sigma-1 receptor in mouse EMT6 cell membranes after 60 mins by Scatchard plot analysis.
Chain of Sigma non-opioid intracellular receptor 1 (Mus musculus, UniProt O55242) (O55242 whole entry): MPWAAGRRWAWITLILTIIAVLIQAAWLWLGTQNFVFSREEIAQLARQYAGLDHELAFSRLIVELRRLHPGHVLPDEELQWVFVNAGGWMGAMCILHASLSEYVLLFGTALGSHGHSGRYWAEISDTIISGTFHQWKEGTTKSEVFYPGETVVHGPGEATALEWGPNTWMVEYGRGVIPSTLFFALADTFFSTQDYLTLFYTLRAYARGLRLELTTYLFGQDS
Data set [8] is described as follows: Displacement of 5-bromo-N-(4-(3,4-dihydro-6,7-dimethoxyisoquinolin-2(1H)-yl)butyl)-2,3-dimethoxybenzamide from sigma-2 receptor in mouse EMT6 cell membranes after 60 mins by Scatchard plot analysis.
A further data set has as its system EMT6. Nature of the data set: Selectivity ratio of Ki for sigma-1 receptor in mouse EMT6 cell membranes to Ki for sigma-2 receptor in mouse EMT6 cell membranes. It counts as cell-based.
A short description of data set [9]: Antagonist activity at sigma-2 receptor in mouse EMT6 cells assessed as inhibition of cell proliferation after 24 hrs by MTS assay. Format: cell-based. Particulars: EMT6, 24 h. In short, it runs like this:
(§1)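 EMT-6 mouse breast cancer cells grown in DMEM with 10% FBS and penicillin/streptomycin at 37 °C, 5% CO2. Seeded at 5 × 10^3 cells/well 24 h before dosing; serial dilutions from DMSO stocks, final DMSO ≤1.0%. Exposure 24 or 48 h, then MTS reagent 1–2 h at 37 °C, absorbance 490 nm vs untreated cells. EC50 from dose–response curves; triplicate wells, mean ± SEM of three independent experiments.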

A short description of data set [10]: Antagonist activity at sigma-2 receptor in mouse EMT6 cells assessed as inhibition of cell proliferation after 48 hrs by MTS assay. It counts as cell-based. Particulars: EMT6, 48 h. In short, it runs like this:
as §1
Background: Tetrazolium assays rely on reduction of a dye to a coloured formazan, in cell work by metabolically active cells.

Data set [11] is described as follows: Displacement of [3H]DTG from sigma-2 receptor in human MCF7 cell membranes after 120 mins.

Chain of Sigma non-opioid intracellular receptor 1 (Cavia porcellus, UniProt Q60492) (Q60492 whole entry): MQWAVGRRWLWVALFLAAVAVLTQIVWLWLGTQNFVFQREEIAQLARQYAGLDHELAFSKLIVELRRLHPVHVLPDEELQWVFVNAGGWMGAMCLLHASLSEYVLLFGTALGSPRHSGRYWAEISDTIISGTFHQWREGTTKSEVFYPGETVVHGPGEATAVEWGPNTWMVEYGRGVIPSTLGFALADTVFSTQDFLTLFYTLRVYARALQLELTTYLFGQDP

Consider `COc1cccc(Cn2cc(C(=O)NCCCCN3CCc4cc(OC)c(OC)cc4C3)nn2)c1`, for which the Ki is 12700 nM in data set [1] and 10.7 nM in [2]. Also, in data set [3], the Ratio Ki is 1180.
Regarding `COc1ccc(Cn2cc(-c3ccc(C(=O)NCCCCN4CCc5cc(OC)c(OC)cc5C4)cc3)nn2)cc1`, the Ki in data set [1] turned out to be 12600 nM; in data set [2], 31.4 nM. In [3], the Ratio Ki is 406.
`CN1CC[C@]2(c3cccc(O)c3)CC/C(=C/c3ccccc3)[C@@H]1C2`: the Ki in data set [4] is 3060 nM; in [5], 16.5 nM. For the same molecule, the Ratio Ki in the data set listed under Homo sapiens was 185. The logP in data set [6] was found to be 3.22.
With `COc1cc2c(cc1OC)CN(CCCCNC(=O)c1cc(C)ccc1OCCF)CC2`, the logP in [6] was determined as 3.74. Moreover, the Ki in data set [7] worked out at 330 nM; in [8], 6.59 nM. In the data set with EMT6, the Ratio Ki was 48.
As to `COc1cccc(Cn2cc(-c3ccc(C(=O)NCCCCN4CCc5cc(OC)c(OC)cc5C4)cc3)nn2)c1`, the Ki in [1] was 11500 nM; in data set [2], 66.2 nM. Moreover, the Ratio Ki in [3] was 174.
Taken in the same sequence, the figures for `C#CCOc1ccc(C#N)cc1C(=O)NCCCCN1CCc2cc(OC)c(OC)cc2C1` were 3680 nM, 12.2 nM and 301.
Taken in the same sequence, the figures for `COc1ccccc1Cn1cc(-c2ccc(C(=O)NCCCCN3CCc4cc(OC)c(OC)cc4C3)cc2)nn1` were 8580 nM, 55 nM and 156.
With `COc1cc2c(cc1OC)CN(CCCCNC(=O)c1ccc(-c3cn(CCOCCOCCF)nn3)cc1)CC2`, the Ki in data set [1] was found to be 16000 nM; in data set [2], 212 nM. Moreover, the Ratio Ki in [3] was found to be 75.
As for `COc1ccc(Cn2cc(C(=O)NCCN3CCc4cc(OC)c(OC)cc4C3)nn2)cc1`, the figures for the Ki in [1] and in data set [2] were 84500 nM and 93.2 nM, respectively. In data set [3], the Ratio Ki was determined as 906.
`COc1cc2c(cc1OC)CN(CCNC(=O)c1cn(-c3ccccc3OC)nn1)CC2`: the figures for the Ki in data set [1] and in data set [2] were 15500 nM and 150 nM, respectively. The Ratio Ki in data set [3] was determined as 103.
With `COc1cc2c(cc1OC)CN(CCCCNC(=O)c1cc(C)ccc1OC)CC2`, the logP in [6] amounted to 3.55. This molecule registered a Ki in data set [7] of 3080 nM.
For the molecule `COc1cccc(-n2cc(C(=O)NCCCCN3CCc4cc(OC)c(OC)cc4C3)nn2)c1`, the figures for the Ki in [1] and in data set [2] were 20200 nM and 3 nM, respectively. Also, the Ratio Ki in data set [3] came out at 6730.
Regarding `COc1ccc(-n2cc(C(=O)NCCN3CCc4cc(OC)c(OC)cc4C3)nn2)cc1`, the Ki was more than 100000 nM in data set [1] and 410 nM in data set [2]. In [3], the Ratio Ki is more than 243.
For the molecule `COc1cc2c(cc1OC)CN(CCCCNC(=O)c1cc(C#N)ccc1OCc1cn(CCF)nn1)CC2`, the Ki worked out at 14100 nM in [1] and 31.9 nM in [2]. Besides, in data set [3], the Ratio Ki turned out to be 442.
For `COc1ccccc1Cn1cc(C(=O)NCCN2CCc3cc(OC)c(OC)cc3C2)nn1`, the Ki stood at 18600 nM in data set [1] and 156 nM in [2]. Further, the Ratio Ki in [3] came to 118.
`COc1cc2c(cc1OC)CN(CCCCNC(=O)c1ccc(-c3cn(CCOCCF)nn3)cc1)CC2`: the inhibitory constant (Ki) in [1] was found to be 14700 nM; in [2], 137 nM. Moreover, the Ratio Ki in data set [3] was determined as 107.
In the case of `COc1cc2c(cc1OC)CN(CCCCNC(=O)c1c[nH]nn1)CC2`, the Ki is 11000 nM in data set [1] and 1020 nM in data set [2]. Further, the Ratio Ki in [3] worked out at 10.7.
On the same counts, the results for `COc1cc2c(cc1OC)CN(CCCCNC(=O)c1cc(-n3cc(CN(C)C)nn3)ccc1OCCF)CC2` are 21900 nM, 94 nM and 232.
For the molecule `COc1cc2c(cc1OC)CN(CCCCNC(=O)c1cn(Cc3ccc(OCCF)cc3)nn1)CC2`, the Ki in [1] is 21500 nM; in [2], 48.2 nM. Also, in [3], the Ratio Ki came to 447.
Taken in the same sequence, the figures for `COc1cc2c(cc1OC)CN(CCCCNC(=O)c1cn(-c3ccccc3OC)nn1)CC2` were 13100 nM, 1.5 nM and 8740.
On the same counts, the results for `COc1cc2c(cc1OC)CN(CCCCNC(=O)c1cc(-n3cc(COCCOCCF)nn3)ccc1OC)CC2` are 11500 nM, 66 nM and 174.
Taken in the same sequence, the figures for `COc1cc2c(cc1OC)CN(CCCCNC(=O)c1cn(Cc3cccc(O)c3)nn1)CC2` were 8080 nM, 22.5 nM and 359.
For the molecule `COc1cccc(Cn2cc(-c3cccc(C(=O)NCCCCN4CCc5cc(OC)c(OC)cc5C4)c3)nn2)c1`, the Ki in data set [1] is 1750 nM; in data set [2] it was 66 nM. In addition, the Ratio Ki in [3] was 26.
`COc1cc2c(cc1OC)CN(CCCCNC(=O)c1cn(Cc3ccccc3)nn1)CC2`: the results for the Ki in data set [1] and in data set [2] were 4480 nM and 12.4 nM, respectively. Moreover, the Ratio Ki in data set [3] was 361.
On to `COc1cc2c(cc1OC)CN(CCCCNC(=O)c1cn(Cc3cccc(OCCF)c3)nn1)CC2`, for which the inhibition constant Ki in data set [1] came out at 46300 nM; in [2], 62.1 nM. Besides, the Ratio Ki in data set [3] stood at 744.
Regarding `COc1cc2c(cc1OC)CN(CCCCNC(=O)c1cn(-c3cccc(OCCF)c3)nn1)CC2`, the Ki in [1] was 17900 nM; in data set [2], 25.1 nM. For the same molecule, the Ratio Ki in data set [3] was 715.
Taken in the same sequence, the figures for `COc1cc2c(cc1OC)CN(CCCCNC(=O)c1cc(-n3cc(-c4cncn4C)nn3)ccc1OC)CC2` were 6360 nM, 20.7 nM and 307.
In the case of `COc1cc2c(cc1OC)CN(CCCCNC(=O)c1cc(I)ccc1OCCF)CC2`, the logP in data set [6] is 4.61. The Ki in data set [7] stood at 1300 nM; in [8] it was 1.06 nM.
`COc1cc2c(cc1OC)CN(CCCCNC(=O)c1ccc(-c3cn(CCF)nn3)cc1)CC2`: the results for the Ki in [1] and in [2] were 71900 nM and 139 nM, respectively. The Ratio Ki in data set [3] was determined as 517.
As to `COc1cccc(Cn2cc(C(=O)NCCN3CCc4cc(OC)c(OC)cc4C3)nn2)c1`, the values for the Ki in data set [1] and in [2] were 80100 nM and 214 nM, respectively. Besides, the Ratio Ki in data set [3] stood at 373.
On to `COc1cc2c(cc1OC)CN(CCCCNC(=O)c1cn(-c3ccccc3OCCF)nn1)CC2`, for which the results for the Ki in data set [1] and in data set [2] were 17100 nM and 24 nM, respectively. Moreover, in [3], the Ratio Ki worked out at 713.
Consider `CN1CC[C@]2(c3cccc(O)c3)CC/C(=C/c3ccc(Cl)c(Cl)c3)[C@@H]1C2`, for which the Ki amounted to 7460 nM in [4] and 13.4 nM in data set [5]. Also, in the data set filed under Homo sapiens, the Ratio Ki came out at 557. In addition, in [6], the logP turned out to be 4.34.
`COc1cccc(-n2cc(C(=O)NCCN3CCc4cc(OC)c(OC)cc4C3)nn2)c1`: the values for the Ki in [1] and in data set [2] were 76700 nM and 180 nM, respectively. For the same molecule, the Ratio Ki in [3] worked out at 426.
As for `COc1cc2c(cc1OC)CN(CCCCNC(=O)c1cn(Cc3ccc(O)cc3)nn1)CC2`, the inhibitory constant (Ki) is 63500 nM in data set [1] and 11.6 nM in data set [2]. The Ratio Ki in data set [3] came to 5480.
Taken in the same sequence, the figures for `COc1ccccc1Cn1cc(C(=O)NCCCCN2CCc3cc(OC)c(OC)cc3C2)nn1` were 20600 nM, 9.7 nM and 2120.
As to `COc1ccc(-n2cc(C(=O)NCCCCN3CCc4cc(OC)c(OC)cc4C3)nn2)cc1`, the half-maximal effective concentration (EC50) in [9] and in data set [10] was more than 200000 nM throughout. For the same molecule, the Ki in data set [1] was found to be 39200 nM; in [2], 5.5 nM. In data set [3], the Ratio Ki was 7120.
For `COc1cccc2c1CCCC2CCCN1CCN(C2CCCCC2)CC1` (configuration not stated), the logP in data set [6] turned out to be 5. This molecule also displayed a Ki in data set [11] of 0.28 nM.
In the case of `COc1cc2c(cc1OC)CN(CCCCNC(=O)c1cc(-n3cc(CN(C)C)nn3)ccc1OC)CC2`, the Ki in [1] is 22400 nM; in data set [2], 56.8 nM. Besides, the Ratio Ki in [3] was determined as 395.
As for `COc1cc2c(cc1OC)CN(CCCCNC(=O)c1cn(-c3ccc(OCCF)cc3)nn1)CC2`, the figures for the Ki in [1] and in [2] were 46300 nM and 21.9 nM, respectively. In addition, the Ratio Ki in data set [3] was 2120.
`Fc1ccc(-n2cc(CCCCN3CCC4(CC3)OCc3ccccc34)c3ccccc32)cc1` [SIRAMESINE] came in with a Ki in data set [5] of 0.12 nM. In data set [6], this molecule came in with a logP of 6.07. Further, the EC50 in [9] was found to be 14900 nM; in data set [10], 5300 nM.
As for `COc1ccc(Cn2cc(C(=O)NCCCCN3CCc4cc(OC)c(OC)cc4C3)nn2)cc1`, the Ki in [1] turned out to be 3350 nM; in data set [2], 5 nM. For the same molecule, the Ratio Ki in data set [3] worked out at 669.
